In brackets after ≈: the same amount, converted by molar mass.
How the values were obtained:
HT-29 [1] = assay: Cytotoxicity against human HT-29 cells after 48 hrs by MTT assay; assay type: functional, cell-based; settings: HT-29, 48 h
Method in brief: (§1)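 HeLa (3000) or HT29 (12 500 cells/well) grown in DMEM with 10% FBS, 5% CO2, 37 °C; treated with graded concentrations 24 h after seeding, DMSO solvent control, then incubated 48 h before MTT viability read-out; IC50 fitted from duplicate experiments.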

HeLa [2] = assay: Cytotoxicity against human HeLa cells after 48 hrs by MTT assay; assay type: functional, cell-based; method in brief: as §1
Staphylococcus aureus = assay: Antimicrobial activity against Staphylococcus aureus ATCC 6538 after 24 hrs by broth microdilution method; assay type: functional; settings: ATCC 6538, 24 h
Method in brief: (§2)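 Broth microdilution in Mueller–Hinton broth; colony grown 6–8 h at 37 °C, adjusted to 0.5 McFarland then diluted 100-fold as inoculum. Treated 24 h at 37 °C, 150 rpm; 0.02% v/v resazurin added, fluorescence read at ex 530/em 590 nm. Oxacillin (S. aureus) or nalidixic acid (P. aeruginosa) positive controls, MHB-only sterility control; % inhibition relative to solvent control.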

Pseudomonas aeruginosa = assay: Antimicrobial activity against Pseudomonas aeruginosa ATCC 27853 after 24 hrs by broth microdilution method; assay type: functional; settings: ATCC 27853, 24 h; method in brief: as §2
[3] = Antifungal activity against Dendryphiella salina assessed as growth inhibition at 62.5 ug/ml; assay type: functional; settings: Paradendryphiella salina
Method in brief: (§3)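 Fungus (Lindra thalassiae, Dendryphiella salina or Fusarium sp.) exposed to sample dissolved in MeOH, serially diluted, added to molten YPM P/S agar; MeOH-only solvent controls plus media-only wells; triplicate wells; 1 mm2 plug of culture transferred per well, 26 °C. Scored when media controls fully covered by hyphae: hyphae-containing squares counted through window screen; % inhibition versus solvent control.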

[4] = Antifungal activity against Dendryphiella salina assessed as growth inhibition at 6.25 ug/ml; assay type: functional; settings: Paradendryphiella salina; method in brief: as §3
Lindra thalassiae [5] = assay: Antifungal activity against Lindra thalassiae assessed as growth inhibition at 62.5 ug/ml; assay type: functional; settings: Lindriella thalassiae; read-out: GI; method in brief: as §3
Lindra thalassiae [6] = assay: Antifungal activity against Lindra thalassiae assessed as growth inhibition at 6.25 ug/ml; assay type: functional; settings: Lindriella thalassiae; read-out: GI; method in brief: as §3
Fusarium sp. [7] = assay: Antifungal activity against Fusarium sp. assessed as growth inhibition at 62.5 ug/ml; assay type: functional; settings: read-out: GI; method in brief: as §3
Fusarium sp. [8] = assay: Antifungal activity against Fusarium sp. assessed as growth inhibition at 6.25 ug/ml; assay type: functional; settings: read-out: GI; method in brief: as §3
[9] = Antifungal activity against Dendryphiella salina assessed as growth inhibition at 625 ug/ml; assay type: functional; settings: Paradendryphiella salina; method in brief: as §3
Lindra thalassiae [10] = assay: Antifungal activity against Lindra thalassiae assessed as growth inhibition at 625 ug/ml; assay type: functional; settings: Lindriella thalassiae; read-out: GI; method in brief: as §3
Fusarium sp. [11] = assay: Antifungal activity against Fusarium sp. assessed as growth inhibition at 625 ug/ml; assay type: functional; settings: read-out: GI; method in brief: as §3
HT-29 [12] = assay: Cytotoxicity against human HT-29 cells after 1 to 48 hrs by MTT assay; assay type: functional, cell-based
Method in brief: (§4)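 HeLa and HT29 cultured in DMEM with 10% FBS at 37 °C, 5% CO2, exposed to graded concentrations for 1, 3, 6, 12, 24 or 48 h; MTT viability read-out, IC50 at each time point.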

HeLa [13] = assay: Cytotoxicity against human HeLa cells after 1 to 48 hrs by MTT assay; assay type: functional, cell-based; method in brief: as §4

C[C@@H]1[C@H](O)[C@@H](C)/C=C/C=C/C=C/C=C/C=C/C=C/C=C/[C@H](O[C@@H]2O[C@H](C)[C@@H](O)[C@H](N)[C@@H]2O)C[C@@H]2O[C@](O)(C[C@@H](O)C[C@@H](O)[C@H](O)CC[C@@H](O)C[C@@H](O)CC(=O)O[C@H]1C)C[C@H](O)[C@H]2C(=O)O [AMPHOTERICIN B]
IC50 (HT-29 [1]): 10 µM
IC50 (HeLa [2]): 10 µM
MIC (Staphylococcus aureus): > 100 µM
MIC (Pseudomonas aeruginosa): > 100 µM
growth inhibition (GI) [3]: 100%
growth inhibition (GI) [4]: 100%
inhibition of growth at 62.5 µg/mL (Lindra thalassiae [5]): 21%
inhibition of growth at 6.25 µg/mL (Lindra thalassiae [6]): 0%
inhibition of growth at 62.5 µg/mL (Fusarium sp. [7]): 6%
inhibition of growth at 6.25 µg/mL (Fusarium sp. [8]): 12%

CC(=O)OC1CCCC(O)CCCC(O)CCCC(O)CCCC(O)CCCC(O)CCC[C@@H](O)C[C@@H](O)CCC/C(C)=C\C(=O)OC(C(C)(C)C)CC(O)CCC1 (some centres undefined)
IC50 (HT-29 [1]): 12 µM
IC50 (HeLa [2]): 9.9 µM

CC(=O)OC1CCCC(OC(C)=O)CCCC(OC(C)=O)CCCC(OC(C)=O)CCC[C@@H](OC(C)=O)C[C@@H](OC(C)=O)CCC/C(C)=C\C(=O)OC(C(C)(C)C)CC(OC(C)=O)CCCC(OC(C)=O)CCCC(OC(C)=O)CCC1 (some centres undefined)
IC50 (HT-29 [1]): 58 µM
IC50 (HeLa [2]): 18 µM

C/C1=C/C(=O)OC(C(C)(C)C)CC(O)CCCC(O)CCCC(O)CCCC(O)CCCC(O)CCCC(O)CCCC(O)CCC[C@@H](O)C[C@@H](O)CCC1 (some centres undefined)
IC50 (HT-29 [1]): 0.87 µM
IC50 (HeLa [2]): 0.87 µM
MIC (Staphylococcus aureus): 32 µM (≈ 25.3 µg/mL)
MIC (Pseudomonas aeruginosa): 32 µM (≈ 25.3 µg/mL)
growth inhibition (GI) [9]: 100%
growth inhibition (GI) [3]: 60%
growth inhibition (GI) [4]: 0%
inhibition of growth at 625 µg/mL (Lindra thalassiae [10]): 100%
inhibition of growth at 62.5 µg/mL (Lindra thalassiae [5]): 100%
inhibition of growth at 6.25 µg/mL (Lindra thalassiae [6]): 40%
inhibition of growth at 625 µg/mL (Fusarium sp. [11]): 100%
inhibition of growth at 62.5 µg/mL (Fusarium sp. [7]): 100%
inhibition of growth at 6.25 µg/mL (Fusarium sp. [8]): 35%
IC50 (HT-29 [12]): 0.87 µM
IC50 (HeLa [13]): 0.87 µM
